What was measured:
KCC2 = molecular target: T1, KCC2 (Homo sapiens, UniProt Q9H2X9); assay: Tl influx assay in KCC2-transfected HEK293 cells; assay type: cell-based; conditions: 10 μM, versus control DMSO, mean ± SEM
T1 sequence (Q9H2X9 1-1139): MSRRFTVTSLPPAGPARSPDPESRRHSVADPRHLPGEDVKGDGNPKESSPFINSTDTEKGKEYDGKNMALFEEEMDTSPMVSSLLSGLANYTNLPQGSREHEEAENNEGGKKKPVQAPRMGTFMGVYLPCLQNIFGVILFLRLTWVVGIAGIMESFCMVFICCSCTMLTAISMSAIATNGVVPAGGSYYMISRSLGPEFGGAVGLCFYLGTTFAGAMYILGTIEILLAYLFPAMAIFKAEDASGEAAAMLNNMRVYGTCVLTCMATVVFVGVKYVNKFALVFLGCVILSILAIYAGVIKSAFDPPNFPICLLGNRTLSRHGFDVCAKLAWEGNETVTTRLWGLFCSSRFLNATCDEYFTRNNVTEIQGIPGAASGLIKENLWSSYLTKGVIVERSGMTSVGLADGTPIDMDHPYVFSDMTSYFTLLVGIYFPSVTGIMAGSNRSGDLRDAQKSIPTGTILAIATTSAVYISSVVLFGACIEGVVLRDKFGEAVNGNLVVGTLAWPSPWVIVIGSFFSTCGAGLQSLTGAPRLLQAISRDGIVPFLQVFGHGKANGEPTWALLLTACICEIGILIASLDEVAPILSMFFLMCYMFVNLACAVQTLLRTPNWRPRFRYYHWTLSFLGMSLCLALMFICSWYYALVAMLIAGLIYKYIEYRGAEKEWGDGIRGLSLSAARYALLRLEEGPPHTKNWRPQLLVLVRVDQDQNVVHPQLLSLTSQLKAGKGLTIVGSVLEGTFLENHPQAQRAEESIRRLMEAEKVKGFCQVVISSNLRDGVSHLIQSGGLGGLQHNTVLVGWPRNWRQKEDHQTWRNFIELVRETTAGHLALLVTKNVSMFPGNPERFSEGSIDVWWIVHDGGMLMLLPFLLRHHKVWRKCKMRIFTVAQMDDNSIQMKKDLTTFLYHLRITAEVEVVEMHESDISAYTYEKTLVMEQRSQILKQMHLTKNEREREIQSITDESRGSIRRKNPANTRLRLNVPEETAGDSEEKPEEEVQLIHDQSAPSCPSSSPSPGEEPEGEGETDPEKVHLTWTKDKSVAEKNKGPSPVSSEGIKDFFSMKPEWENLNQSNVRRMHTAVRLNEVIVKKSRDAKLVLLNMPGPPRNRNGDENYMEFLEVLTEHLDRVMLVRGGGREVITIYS
Summary of the method: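 KCC2 (in PRK5)- or mock-transfected HEK293 cells were loaded for 1 h with Tl-sensitive dye (1:1,000) and probenecid (1:100) in Cl−-free hypotonic solution, washed, then treated with test compound with 100 μM ouabain. Fluorescence (ex 485/em 535 nm) was read for 20 s baseline, 20 s after TlSO4 (2 mM final), then 60 s after NaCl (74 mM final). Mock ΔF/F0 (last 10 s) was subtracted; fluorescence increase is expressed as % of DMSO control.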

VPA mice and controls = assay: Diuresis analysis in VPA mice and controls; assay type: in vivo, mouse; conditions: 0.2 mg kg−1 IP; young adult control and VPA mice; relative to vehicle
Summary of the method: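 VPA-model offspring were from C57BL/6J dams given 600 mg/kg VPA i.p. in PBS at gestational day 12.5; controls were included. Mice of both sexes received one i.p. dose of vehicle or test compound at 0.2 mg/kg, from a 1 mg/mL DMSO stock diluted in PBS to 0.02 mg/mL and injected at 10 μL/g. Urine volume was collected for 120 min.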

[1] = test system: valproic acid (VPA) mouse model of ASD; assay: Grooming test in VPA mice; assay type: in vivo; conditions: 0.2 mg kg−1 IP daily, chronic
Summary of the method: (§1)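 Male VPA-model mice (prenatal VPA 600 mg/kg i.p. at gestational day 12.5) and controls, 6–8 weeks old, were randomized to vehicle (2% DMSO in saline) or test compound 0.2 mg/kg i.p. daily for 21–28 days. Tests started after 1 week of treatment, 1 h post-injection, and were video-scored manually by a blind operator.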

[2] = test system: 3DIV hippocampal mouse neurons; assay: Ca2+ influx assay upon GABA application in immature; assay type: cell-based; conditions: for Ca2+ influx upon GABA application: 10, 100 μM, GABA 100 μM, compared with DMSO-treated controls; for cell viability (fluorescence level upon KCl application): KCl 90 mM, 3DIV neurons
[3] = test system: Ts65Dn mice and WT littermates; assay: Diuresis analysis in Ts65Dn mice and WT littermates; assay type: in vivo, mouse; conditions: 0.2 mg kg−1 IP; adult WT and Ts65Dn mice; relative to vehicle
Summary of the method: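 Adult (P60–120) Ts65Dn mice and WT littermates of both sexes received one i.p. dose of vehicle or test compound at 0.2 mg/kg. The dose was given from a 1 mg/mL DMSO stock diluted in PBS to 0.02 mg/mL and injected at 10 μL/g. Urine volume was collected for 2 h, after which mice were returned to home cages.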

GABAA receptors = assay: Voltage-clamp recordings of GABA-evoked currents in neuronal cultures; assay type: cell-based; conditions: 10 μM bath application; 12–20 DIV hippocampal mouse neurons
Summary of the method: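 Cultured hippocampal mouse neurons at DIV12–20 were voltage-clamped at 22–24°C in extracellular solution. GABA-evoked currents (average of five sweeps) were recorded before and after bath application of test compound (10 μM). Cells with access resistance >25 MΩ or with >20% variation in GABA-current peak were excluded. Signals were sampled at 20 kHz and low-pass filtered at 10 kHz.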

[4] = test system: WT and Ts65Dn hippocampal neurons; assay: MQAE Cl− imaging in neuronal cultures; assay type: cell-based, mouse; conditions: 10 μM
Summary of the method: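 Hippocampal neurons from P2 WT and Ts65Dn pups were cultured on poly-L-lysine coverslips in Neurobasal-A/B-27. At 15 DIV they were loaded with 5 mM MQAE plus test compound (10 μM) or DMSO for 30 min at 37°C. Coverslips were then perfused with extracellular solution (pH 7.4) containing compound for 5 min at 25°C and imaged by confocal microscopy.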

[5] = test system: valproic acid (VPA) mouse model of ASD; assay: Male-female interaction test in VPA mice; assay type: in vivo; conditions: 0.2 mg kg−1 IP daily, chronic
Summary of the method: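 Male VPA-model mice (6–8 weeks) and controls were dosed i.p. daily with vehicle or test compound at 0.2 mg/kg, with testing 1 h post-injection after at least 1 week of treatment. Each male was placed alone in a cage and habituated for 5 min. An unfamiliar C57BL/6J female was then introduced, and behavior was recorded for 5 min and scored blind.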

[6] = test system: valproic acid (VPA) mouse model of ASD; assay: Marble burying test in VPA mice; assay type: in vivo; conditions: 0.2 mg kg−1 IP daily, chronic
Summary of the method: as §1

NKCC2 = molecular target: T2, NKCC2 (Homo sapiens, UniProt Q13621); assay: Cl− influx assay in NKCC2-transfected HEK293 cells; assay type: cell-based; conditions: HEK293, read-out: NKCC2 inhibition
T2 sequence (Q13621 1-1099): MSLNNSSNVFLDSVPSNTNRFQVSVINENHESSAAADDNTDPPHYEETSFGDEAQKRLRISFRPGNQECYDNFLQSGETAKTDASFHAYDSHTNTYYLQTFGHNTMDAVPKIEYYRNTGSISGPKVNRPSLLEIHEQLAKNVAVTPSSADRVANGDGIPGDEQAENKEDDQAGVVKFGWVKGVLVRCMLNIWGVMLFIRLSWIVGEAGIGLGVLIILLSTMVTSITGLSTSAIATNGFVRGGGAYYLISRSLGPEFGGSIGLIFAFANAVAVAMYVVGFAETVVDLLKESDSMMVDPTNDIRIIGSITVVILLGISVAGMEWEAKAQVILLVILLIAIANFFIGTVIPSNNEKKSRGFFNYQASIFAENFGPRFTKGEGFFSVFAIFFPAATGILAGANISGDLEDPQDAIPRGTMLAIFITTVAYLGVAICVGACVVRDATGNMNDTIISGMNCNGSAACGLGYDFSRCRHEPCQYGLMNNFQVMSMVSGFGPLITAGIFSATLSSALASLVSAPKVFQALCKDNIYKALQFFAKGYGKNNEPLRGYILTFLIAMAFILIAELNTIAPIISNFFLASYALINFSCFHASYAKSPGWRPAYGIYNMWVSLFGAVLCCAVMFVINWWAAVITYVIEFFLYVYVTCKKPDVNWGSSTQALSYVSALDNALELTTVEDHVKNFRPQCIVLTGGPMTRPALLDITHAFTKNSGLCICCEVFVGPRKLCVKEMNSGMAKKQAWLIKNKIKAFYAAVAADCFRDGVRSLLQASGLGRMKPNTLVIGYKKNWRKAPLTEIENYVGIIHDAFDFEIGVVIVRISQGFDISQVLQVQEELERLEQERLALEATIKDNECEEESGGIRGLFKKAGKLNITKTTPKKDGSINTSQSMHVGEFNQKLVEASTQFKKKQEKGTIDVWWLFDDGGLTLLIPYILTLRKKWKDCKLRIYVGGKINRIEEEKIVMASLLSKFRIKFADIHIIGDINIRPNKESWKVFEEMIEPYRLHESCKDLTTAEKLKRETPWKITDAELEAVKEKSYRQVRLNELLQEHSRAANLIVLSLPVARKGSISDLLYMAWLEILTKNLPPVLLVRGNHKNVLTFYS
Summary of the method: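 HEK293 cells were co-transfected by lipofection with NKCC2 (in PRK5) or empty vector plus membrane-tagged Cl−-sensitive YFP, replated after 4 h, and assayed at 48 h. Test compound (10 or 100 μM) was applied for 30 min in Cl−-free hypotonic HEPES buffer, pH 7.4. Fluorescence (ex 485/em 535 nm) was read for 20 s baseline and 60 s after NaCl (74 mM final). Fluorescence decrease is expressed as % of DMSO control; four independent experiments, mean ± SEM.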

| SMILES | KCC2 inhibition (KCC2) | diuretic effect (urine volume for 2 h) (VPA mice and controls) | repetitive behaviors in the grooming task [1] | Ca2+ influx upon GABA application [2] | level of alleged NKCC1 inhibition in the Ca2+ influx assay compared with the Cl− influx assay ([2]; 10 and 100 μM) | cell viability (fluorescence level upon KCl application) [2] | diuretic effect (urine volume for 2 h) [3] | inhibitory activity on GABAA receptors (GABA-evoked currents) (GABAA receptors) | [Cl−]i in wild-type (WT) neurons ([4]; 15 DIV WT neurons) | [Cl−]i in Ts65Dn neurons ([4]; mature (15 DIV) Ts65Dn neurons) | sociability during male-female interaction [5] | repetitive behaviors in the marble burying test [6] | inhibition at 10 µM (NKCC2) |
| --- | --- | --- | --- | --- | --- | --- | --- | --- | --- | --- | --- | --- | --- |
| CCCC[C@]1(C2CCCC2)Cc2cc(OCC(=O)O)c(Cl)c(Cl)c2C1=O [DIOA, R-(+)-[(2-n-Butyl-6,7-dichloro-2-cyclopentyl-2,3-dihydro-1-oxo-1H-inden-5-yl)oxy]acetic acid] | 37.6 ± 6.7% |  |  |  |  |  |  |  |  |  |  |  |  |
| CCCCNc1cc(C(=O)O)cc(S(N)(=O)=O)c1Oc1ccccc1 [bumetanide] |  | significantly increased the urine volume | non-significant trend toward WT levels | significantly reduced | corresponded to the levels obtained for the Cl^− influx assay | without affecting the cell viability | significantly increased the urine volume | this was not the case | without significantly affecting | restored aberrant [Cl^−]i to physiological levels | rescued poor sociability | significantly reduced repetitive behaviors | 82.7 ± 20.4% |
| NS(=O)(=O)c1cc(C(=O)O)c(NCc2ccco2)cc1Cl [furosemide] |  |  |  | significantly reduced |  | without affecting the cell viability |  | variable inhibitory activity |  |  |  |  |  |
